Measurements reported in ChEMBL document CHEMBL1944560, “Antitumor agents 292. Design, synthesis and pharmacological study of S- and O-substituted 7-mercapto- or hydroxy-coumarins and chromones as potent cytotoxic agents” (2012).

How the values were obtained:
[1] = Antiproliferative activity against human KBVIN cells after 72 hrs by SRB assay; assay type: functional
How it was run: (§1)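 Cells fixed in situ with 10% TCA at time of drug addition as time-zero reference. Drug exposure 72 h after attachment, then 10% TCA fixation and 0.4% SRB in 1% HOAc for 10 min. Unbound dye washed off with 1% HOAc, bound dye dissolved in 10 mM trizma base, absorbance read at 515 nm. GI50 is the concentration halving net protein increase relative to control.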

[2] = tested on: KB; test: Antiproliferative activity against human KB cells after 72 hrs by SRB assay; assay type: functional; how it was run: as §1
[3] = tested on: DU-145; test: Antiproliferative activity against human DU145 cells after 72 hrs by SRB assay; assay type: functional; conditions: DU-145, 72 h; how it was run: as §1
[4] = tested on: A549; test: Antiproliferative activity against human A549 cells after 72 hrs by SRB assay; assay type: functional; conditions: A549, 72 h; how it was run: as §1
[5] = tested on: A549; test: Induction of cell cycle arrest in human A549 cells assessed as G0/G1 phase cells at 10 mg after 48 hrs by FACS-based flow cytometry (reference value: 26.9%); assay type: functional
[6] = tested on: A549; test: Antiproliferative activity against human A549 cells after 48 hrs by MTT assay; assay type: functional, cell-based
How it was run: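 A549 seeded at 5 × 10^3 cells/well. Exposed to 0.06, 0.23, 0.94, 3.75, 15 or 60 μg/mL for 48 h, then medium replaced. MTT (5 mg/mL solution) added for 4 h at 37 °C, formazan dissolved in DMSO, absorbance at 570 nm. Viability expressed as % of untreated cells. Mean ± SD of three independent experiments.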

[7] = tested on: A549; test: Induction of cell cycle arrest in human A549 cells assessed as G0/G1 phase cells at 1 mg after 48 hrs by FACS-based flow cytometry (reference value: 26.9%); assay type: functional
[8] = tested on: A549; test: Induction of cell cycle arrest in human A549 cells assessed as S phase cells at 1 mg after 48 hrs by FACS-based flow cytometry (reference value: 66.74%); assay type: functional
[9] = tested on: A549; test: Induction of cell cycle arrest in human A549 cells assessed as G0/G1 phase cells at 5 mg after 48 hrs by FACS-based flow cytometry (reference value: 26.9%); assay type: functional
[10] = tested on: A549; test: Induction of apoptosis in human A549 cells after 48 hrs by DNA fluorochrome Hoechst-staining based fluorescence microscopy; assay type: functional, cell-based
How it was run: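 A549 seeded at 5 × 10^3 cells/well, treated at 0, 1, 5 and 10 µg/mL for 48 h. Monolayer fixed and stained with Hoechst 33258 for 20 min, washed with PBS, examined by fluorescence microscopy. Cells with condensed or fragmented, brightly stained nuclei scored apoptotic. Three independent experiments.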

[11] = tested on: A549; test: Induction of cell cycle arrest in human A549 cells assessed as S phase cells at 5 mg after 48 hrs by FACS-based flow cytometry (reference value: 66.74%); assay type: functional
[12] = tested on: A549; test: Induction of cell cycle arrest in human A549 cells assessed as G2/M phase cells at 1 mg after 48 hrs by FACS-based flow cytometry (reference value: 6.36%); assay type: functional
[13] = tested on: A549; test: Induction of cell cycle arrest in human A549 cells assessed as G2/M phase cells at 5 mg after 48 hrs by FACS-based flow cytometry (reference value: 6.36%); assay type: functional
[14] = tested on: A549; test: Induction of cell cycle arrest in human A549 cells assessed as S phase cells at 10 mg after 48 hrs by FACS-based flow cytometry (reference value: 66.74%); assay type: functional
[15] = tested on: A549; test: Induction of cell cycle arrest in human A549 cells assessed as G2/M phase cells at 10 mg after 48 hrs by FACS-based flow cytometry (reference value: 6.36%); assay type: functional

Compound | GI50 [1] [µM] | GI50 [2] [µM] | GI50 [3] [µM] | GI50 [4] [µM] | also measured
CC(C)Oc1ccc2c(=O)cc(C(C)Br)oc2c1CBr (stereo not given) | 11.4 | 12.8 | 15.5 | 12.8 | 
CCc1cc(=O)c2ccc(OCc3cccc(C(F)(F)F)c3)c(C)c2o1 | > 27.6 | > 27.6 | > 27.6 | > 27.6 | 
CCc1oc2c(C)c(OCc3cccc(C(F)(F)F)c3)ccc2c(=O)c1Br | > 22.7 | > 22.7 | > 22.7 | > 22.7 | 
CCc1oc2c(C)c(OCc3ccccc3)ccc2c(=O)c1Br | > 26.8 | > 26.8 | > 26.8 | > 26.8 | 
CC(C)COc1ccc2c(=O)cc(C(C)Br)oc2c1CBr (stereo not given) | 9.45 | 10.9 | 10.5 | 8.71 | 
Cc1cc(=O)oc2cc(Sc3cccc(Cl)[n+]3[O-])ccc12 | 24.5 | > 31.3 | > 31.3 | > 31.3 | 
CCc1cc(=O)c2ccc(OC(C)C)c(CBr)c2o1 | > 30.8 | > 30.8 | > 30.8 | > 30.8 | 
Cc1cc(=O)oc2cc(SCc3cccc(C#N)c3)ccc12 | > 32.5 | > 32.5 | > 32.5 | > 32.5 | 
CCOc1ccc2c(=O)cc(CC)oc2c1CBr | > 32.1 | > 32.1 | > 32.1 | > 32.1 | 
CCc1cc(=O)c2ccc(Sc3cccc(Cl)[n+]3[O-])c(C)c2o1 | > 28.8 | > 28.8 | > 28.8 | > 28.8 | 
Cc1cc(=O)oc2cc(SCc3cccc(C(F)(F)F)c3)ccc12 | > 28.5 | > 28.5 | > 28.5 | > 28.5 | 
CCc1cc(=O)c2ccc(OCc3cccc(C#N)c3)c(C)c2o1 | > 31.3 | > 31.3 | > 31.3 | > 31.3 | 
Cc1cc(=O)oc2cc(SC3CCOC3=O)ccc12 (stereo not given) | > 36.2 | > 36.2 | > 36.2 | > 36.2 | 
CCc1cc(=O)c2ccc(Sc3cccc(Cl)[n+]3[O-])cc2o1 | > 30 | > 30 | > 30 | > 30 | 
CCc1cc(=O)c2ccc(OC)c(CBr)c2o1 | > 33.6 | > 33.6 | > 33.6 | > 33.6 | 
Cc1cc(=O)oc2cc(SCc3cccnc3)ccc12 | > 35.3 | > 35.3 | > 35.3 | > 35.3 | 
CCc1cc(=O)c2ccc(OCC(C)C)c(CBr)c2o1 | > 29.5 | > 29.5 | > 29.5 | > 29.5 | 
CCc1cc(=O)c2ccc(OCc3ccccc3)c(C)c2o1 | 24.8 | > 34 | 27.7 | > 34 | 

Compound | GI50 [1] [µM] | GI50 [2] [µM] | GI50 [3] [µM] | GI50 [4] [µM] | also measured
Cc1cc(=O)oc2cc(SCc3ccncc3)ccc12 | > 35.3 | > 35.3 | > 35.3 | > 35.3 | 
Cc1cc(=O)oc2cc(SCc3ccccn3)ccc12 | > 35.3 | > 35.3 | > 35.3 | > 35.3 | 
CCc1cc(=O)c2ccc(Sc3cccc(Cl)n3)cc2o1 | > 31.5 | > 31.5 | > 31.5 | > 31.5 | 
COc1cc(CSc2ccc3c(C)cc(=O)oc3c2)cc(OC)c1 | > 29.2 | > 29.2 | > 29.2 | > 29.2 | 
COc1ccc2c(=O)cc(C(C)Br)oc2c1CBr (stereo not given) | 17 | 15.1 | > 26.6 | > 26.6 | 
COc1cccc(CSc2ccc3c(C)cc(=O)oc3c2)c1 | > 32 | > 32 | > 32 | > 32 | 
CC(=O)O[C@H]1C(=O)[C@@]2(C)[C@H]([C@H](OC(=O)c3ccccc3)[C@]3(O)C[C@H](OC(=O)[C@H](O)[C@@H](NC(=O)c4ccccc4)c4ccccc4)C(C)=C1C3(C)C)[C@]1(OC(C)=O)CO[C@@H]1C[C@@H]2O [PACLITAXEL] | > 1 | 0.00412 | 0.00386 | 0.00546 | 
COc1cc(CSc2ccc3c(C)cc(=O)oc3c2)c([N+](=O)[O-])cc1OC | > 25.8 | > 25.8 | > 25.8 | > 25.8 | 
CCOc1ccc2c(=O)cc(C(C)Br)oc2c1CBr (stereo not given) | 12.8 | 15.6 | 20.9 | 19.8 | 
Cc1cc(=O)oc2cc(Sc3cccc(Cl)n3)ccc12 | 0.92 | 0.92 | 1.15 | 2.11 | Activity [5]: 0.12%; Activity [6]: Dose-dependent effect; Activity [7]: 5.02%; Activity [8]: 11.4%; Activity [9]: 0.67%; Activity [10]: Dose-dependent effect; Activity [11]: 10.36%; Activity [12]: 83.58%; Activity [13]: 88.98%; Activity [14]: 16.03%; Activity [15]: 83.86%
CCc1oc2c(C)c(OC)ccc2c(=O)c1Br | 23.2 | > 33.6 | > 33.6 | > 33.6 | 
Cc1cccc(CSc2ccc3c(C)cc(=O)oc3c2)c1 | > 33.7 | > 33.7 | > 33.7 | > 33.7 | 
CCc1cc(=O)c2ccc(Sc3cccc(Cl)n3)c(C)c2o1 | 23.9 | > 30.1 | > 30.1 | > 30.1 | 
COc1ccc(Br)c(CSc2ccc3c(C)cc(=O)oc3c2)c1 | > 25.6 | 16 | > 25.6 | 15.3 | 
CCc1oc2c(C)c(OC(C)C)ccc2c(=O)c1Br | 5.84 | 22.6 | > 30.8 | > 30.8 | 
Cc1cc(=O)oc2cc(SCc3cccc(OC(F)(F)F)c3)ccc12 | 15.3 | 14.8 | 15.5 | 17.4 | 
CCc1cc(=O)c2ccc(OCc3cccc(C)c3)c(C)c2o1 | 24.9 | 28.6 | 24.1 | 24.9 | 
COC(=O)c1cccc(CSc2ccc3c(C)cc(=O)oc3c2)c1 | 5.41 | 2.06 | 14.1 | 7.7 | 
